Where two headings read alike, the source gives them in different places.
Experiments:
CCD841Co colonic cells = assay: Oxygen consumption rate, Seahorse XFp analyzer; type: cell-based; conditions: 1 μM, vs DMSO control media
Method in brief: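 CCD841Co cells seeded at 8000 cells/well in XFp miniplates and attached overnight (37 °C, 5% CO2). Basal OCR recorded, then 1 μM test compound or DMSO in media added. Mito Stress Test followed with sequential 1 μM oligomycin, 1 μM FCCP, and 0.5 μM rotenone plus antimycin A. Mean ± SD, n = 2.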

pAMPK in CCD841Co cells = assay: Phospho-AMPK levels by Western blot; type: cell-based; conditions: whole cell lysate, vs DMSO control
Method in brief: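 CCD841Co cells grown in MEM with 1 mM pyruvate, non-essential amino acids, 10% FBS. Plated at 0.27 million/well on poly-D-lysine-coated 12-well plates and attached overnight. Medium replaced with test compound or DMSO diluted in DMEM with 2 mM pyruvate and 2 mM L-glutamine. Lysed in Laemmli buffer; immunoblotted for phospho-AMPK (Thr172) and total AMPK, β-actin loading control.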

six CRC tumor cell lines = assay: MTS cell proliferation assay, panel of six CRC cell lines; type: cell-based; conditions: 72 h, read-out: IC50 values, range over the six CRC cell lines
Method in brief: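 Six CRC lines, each in its own medium (Leibovitz's, McCoy's 5A, MEM or RPMI) with 10% FBS and penicillin-streptomycin. Seeded at 5000 cells/well, then exposed 72 h to test compound over 0.04–10 μM or 0.001–10 μM depending on compound. Viability by colorimetric MTS; IC50 from curve fitting.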

CRC240 PDX tumors = assay: CRC240 PDX xenograft tumor growth; type: in vivo, NOD/SCID mice; conditions: vs vehicle, n = 3
Method in brief: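 CRC240 PDX tissue washed and minced in PBS at 150 mg/ml, 200 μl implanted in NOD/SCID flanks. At about 100 mm3, mice randomized and dosed orally once daily for 11 days with test compound suspended at […] in 10% 1-methyl-2-pyrrolidinone/90% PEG300, or vehicle. Tumor size and body weight on days 0, 4, 8, 11; mean ± SEM, n = 3; two-tailed Student's t test vs vehicle.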

HCT116 cells = conditions: 0.5 and 1.5 μM; cited from earlier work
[1] = Niclosamide 200 mg/kg oral, mice, plasma, non-compartmental, cited from earlier work
[2] = Plasma pharmacokinetics after oral dose; type: in vivo, NOD/SCID mice; conditions: DK419 1 mg/kg oral, mice
Method in brief: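 Test compound at 0.2 mg/mL in 10% N-methylpyrrolidinone/90% PEG300, single oral 1 mg/kg to NOD/SCID mice (n = 4). Serial tail-vein blood into heparin, pre-dose to 72 h. Plasma extracted with ethyl acetate plus an internal standard analog, then LC/MS/MS; calibration range 2.4 (LLOQ) to 1000 ng/mL. Parameters from compartmental (first-order absorption/elimination) and non-compartmental analysis.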

[3] = Body weight in CRC240 PDX xenograft study; type: in vivo; conditions: DK419 1 mg/kg orally daily for 11 days, tumor-bearing NOD/SCID mice

| IC50 (six CRC tumor cell lines) [nM] | time for which plasma levels were sustained [2] | AUCinf ([2]; plasma, compartmental) | AUCinf/DOSE ([2]; plasma, compartmental) | CL/F ([2]; plasma, compartmental) | Vd/F ([2]; plasma, compartmental) | AUCinf ([2]; plasma, non-compartmental) | AUCinf/DOSE ([2]; plasma, non-compartmental) | CL/F ([2]; plasma, non-compartmental) | Vd/F (Vz) ([2]; plasma, non-compartmental) | AUC0-LAST ([2]; plasma, non-compartmental, 0–72 h) | Compound | oxygen consumption rate (CCD841Co colonic cells) | pAMPK levels by Western blot (pAMPK in CCD841Co cells) | growth of CRC240 PDX tumors (tumor volume) (CRC240 PDX tumors; Niclosamide 72 mg/kg orally daily for 11 days) | oxygen consumption rate (HCT116 cells) | AUC0-LAST ([1]; 0–24 h) | AUCinf [1] | growth of CRC240 PDX tumors (tumor volume) (CRC240 PDX tumors; DK419 1 mg/kg orally daily for 11 days) | body weight [3] |
| --- | --- | --- | --- | --- | --- | --- | --- | --- | --- | --- | --- | --- | --- | --- | --- | --- | --- | --- | --- |
| 110 to 2390 |  |  |  |  |  |  |  |  |  |  | O=C(Nc1ccc([N+](=O)[O-])cc1Cl)c1cc(Cl)ccc1O [Niclosamide, reference compound] | increases the oxygen consumption rate | increased pAMPK levels versus control | inhibited tumor growth | caused oxygen consumption rate to increase | 1.01 ( 0–24 h) h μg/mL (per kg BW) | 1020 ng·h/mL (per kg BW) |  |  |
| 70 to 360 | more than 24 hours | 16300 ng·h/mL (per kg BW) | 16.3 µg·h/mL (per mg) | 0.06 L/h (per kg BW) | 0.98 L (per kg BW) | 16900 ng·h/mL (per kg BW) | 16.9 µg·h/mL (per mg) | 0.06 L/h (per kg BW) | 0.80 (Vz) L (per kg BW) | 16.8 ( 0–72 h) h μg/mL (per kg BW) | O=C(Nc1ccc(C(F)(F)F)cc1)c1cc(Cl)cc2nc(C(F)(F)F)[nH]c12 [DK419, 6-chloro-2-(trifluoromethyl)-N-(4-(trifluoromethyl)phenyl)-1H-benzo[d]imidazole-4-carboxamide] | increases the rate of oxygen consumption | increased the levels of pAMPK |  |  |  |  | inhibited the growth of CRC240 PDX tumors compared to vehicle control | Neither DK419 nor Niclosamide produced a change in body weight |

— paper PMC6688896 (Bioorganic & medicinal chemistry, 2018)
